From ChEMBL document CHEMBL2016576, “Design, synthesis and structure-activity-relationship of 1,5-tetrahydronaphthyridines as CETP inhibitors” (Bioorg Med Chem Lett, 2012) come the findings set out here.

Molecules are shown by their SMILES.

A word on the inhibition in vivo: it is the change of the read-out against control, counted positive when it falls. For orientation: IC50 means the midpoint of a concentration-inhibition curve. What is called bioavailability is dose-corrected exposure relative to a reference, in per cent.

Series [1] in a line: Induction of cortisol synthase mRNA level in human NCI-H295 cells by in vitro branched DNA method. It counts as cell-based.
The subject of series [2] is Mus musculus. In words: Ex-vivo inhibition of CETP activity in transgenic mouse harboring human CETP/human ApoA1 gene at 30 mg/kg, po measured after 8 hrs. It counts as functional. The procedure, abridged: (§1)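 Male hCETP/hApoA1 heterozygous dual transgenic mice given 30 mg/Kg orally in corn oil (79.5%)/oleic acid (20%)/labrafil (0.5%); blood taken over an 8 h time course; serum tested ex vivo for CETP activity and in vivo serum HDL-c measured.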

Series [3] can be described thus: Clearance in Sprague-Dawley rat at 1 mg/kg, iv and 3 mg/kg, po after 72 hrs. It is filed as ADME, organism-based. As to conditions: in vivo.
In series [4] the target is T1, Cholesteryl ester transfer protein (Homo sapiens, UniProt P11597).
T1 sequence (P11597 whole entry): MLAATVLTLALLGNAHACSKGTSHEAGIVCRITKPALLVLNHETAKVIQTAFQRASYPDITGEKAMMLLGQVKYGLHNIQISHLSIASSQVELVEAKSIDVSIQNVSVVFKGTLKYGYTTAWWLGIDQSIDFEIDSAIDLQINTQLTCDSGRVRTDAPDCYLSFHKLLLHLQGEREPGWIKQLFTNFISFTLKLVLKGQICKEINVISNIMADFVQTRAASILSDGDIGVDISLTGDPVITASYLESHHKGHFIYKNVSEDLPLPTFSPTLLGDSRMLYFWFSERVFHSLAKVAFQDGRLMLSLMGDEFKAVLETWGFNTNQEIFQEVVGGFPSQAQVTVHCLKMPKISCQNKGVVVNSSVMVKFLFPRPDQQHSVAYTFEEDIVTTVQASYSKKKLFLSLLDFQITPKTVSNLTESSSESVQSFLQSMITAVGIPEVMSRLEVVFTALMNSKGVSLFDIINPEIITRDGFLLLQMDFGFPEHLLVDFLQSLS
As to the kind of experiment: Inhibition of CETP in human plasma assessed as reduction in fluorescent intensity by fluorescence analysis.

The test system of series [5] is aldosterone synthase mRNA. In words: Induction of aldosterone synthase mRNA level in human NCI-H295 cells by in vitro branched DNA method relative to control. It is filed as cell-based. The conditions noted are these: read-out: FC. The procedure, abridged: (§2)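 Human adrenal H295 cells were assayed in vitro. CYP11B2 (aldosterone synthase) and CYP11B1 (cortisol synthase) mRNA were quantified by branched DNA, and induction was expressed relative to untreated control.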

Series [6] relates to Mus musculus. In words: Increase in HDL-cholesterol level in transgenic mouse harboring human CETP/human ApoA1 gene at 30 mg/kg, po measured after 8 hrs. It counts as functional. A digest of the protocol: as §1
A short description of series [7]: Oral bioavailability in Sprague-Dawley rat at 3 mg/kg after 72 hrs. It counts as ADME, organism-based. The conditions noted are these: in vivo.
The subject of series [8] is cortisol synthase mRNA. As to the kind of experiment: Induction of cortisol synthase mRNA level in human NCI-H295 cells by in vitro branched DNA method relative to control. It is filed as cell-based. The conditions noted are these: read-out: FC. A digest of the protocol:
as §2

Series [9] in a line: Clearance in beagle dog at 1 mg/kg, iv and 3 mg/kg, po after 72 hrs. The conditions noted are these: in vivo. It counts as ADME, organism-based, Canis lupus familiaris.
The nature of series [10]: Clearance in cynomolgus monkey at 1 mg/kg, iv and 3 mg/kg, po after 72 hrs. As to conditions: in vivo. It counts as ADME, organism-based, Macaca fascicularis.
Series [11] can be described thus: Oral bioavailability in beagle dog at 3 mg/kg after 72 hrs. It counts as ADME, organism-based, Canis lupus familiaris. As to conditions: in vivo.
The nature of series [12]: Oral bioavailability in cynomolgus monkey at 3 mg/kg after 72 hrs. It counts as ADME, organism-based, Macaca fascicularis. As to conditions: in vivo.

`CCOC(=O)N1c2ccc(C(F)(F)F)cc2[C@@H](N(Cc2cc(C(F)(F)F)cc(C(F)(F)F)c2)C(=O)OC)C[C@H]1CC` [TORCETRAPIB]: the Activity result in series [1] is reported as “Toxic”.

`CC[C@@H]1C[C@H](N(Cc2cc(C(F)(F)F)cc(C(F)(F)F)c2)c2nnn(C)n2)c2nc(C(F)(F)F)ccc2N1C(=O)OC(C)C`: the inhibition in vivo at 30 mg/kg in [2] worked out at 91.6%. Further, the clearance in series [3] was found to be 5.5 mL/min/kg; in series [9], 1.5 mL/min/kg; in series [10], 0.7 mL/min/kg. The IC50 in series [4] was 23 nM. The fold induction in series [5] and in [8] was 10 each time. Also, the Activity in [6] is recorded as 134%. The values for the bioavailability in series [7], in series [11] and in series [12] were 31%, 49% and 18%, respectively.

As for `CC[C@@H]1C[C@H](N(Cc2cc(C(F)(F)F)cc(C(F)(F)F)c2)c2nnn(C)n2)c2nc(C)ccc2N1C(=O)OC(C)C`, in series [2], the inhibition in vivo at 30 mg/kg came to 105%. Further, the clearance is 16.4 mL/min/kg in series [3] and 2.2 mL/min/kg in series [10]. The IC50 in series [4] is 22 nM. The Activity in [6] stood at 147.8%. For the same compound, the bioavailability in [7] came to 18%; in series [12], 32%.

Turning to `CC[C@@H]1C[C@H](N(Cc2cc(C(F)(F)F)cc(C(F)(F)F)c2)c2nnn(C)n2)c2nc(NC)ccc2N1C(=O)OC(C)C`, the IC50 in series [4] came out at 142 nM.
